Active and inactive are the calls of the source. The rule behind the calls is not given here.
Columns and labels:
Jurkat [1] = assay: Protection against staurosporine-induced apoptosis in human Jurkat assessed as increase in cell viability at 0.1 to 50 uM measured after 24 hrs by MTS assay; assay type: functional, cell-based; settings: dose 0.1-50 µM
Method in brief: (§1)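 Jurkat wild-type cells treated with TRAIL-Flag (20 ng/mL) or staurosporine (100 nM) together with increasing compound doses for 24 h; viability by MTS reduction as % of DMSO-treated cells; mean ± SD, n = 3.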

[2] = target: Receptor-interacting serine/threonine-protein kinase 3 (Homo sapiens, UniProt Q9Y572); assay: Inhibition of recombinant human RIPK3 expressed in baculovirus infected Sf9 insect cells using myelin basic protein as substrate by ADP-Glo assay
Jurkat [3] = assay: Protection against TRAIL-induced apoptosis in human Jurkat assessed as increase in cell viability at 0.1 to 50 uM measured after 24 hrs by MTS assay; assay type: functional, cell-based; settings: dose 0.1-50 µM; method in brief: as §1
[4] = target: Tyrosine-protein kinase ABL1 (Homo sapiens, UniProt P00519); assay: Inhibition of recombinant human ABL1 (118 to 535 residues) expressed in baculovirus infected Sf9 insect cells using EAIYAAPFAKKK as substrate by ADP-glo assay
[5] = target: T1, Receptor-interacting serine/threonine-protein kinase 1 (Homo sapiens) (UniProt Q13546); assay: Inhibition of RIPK1 in human FADD-deficient Jurkat I 2.1 cells assessed as protection against TNFalpha-induced necroptosis measured after 24 hrs by MTS assay
T1 sequence (whole entry): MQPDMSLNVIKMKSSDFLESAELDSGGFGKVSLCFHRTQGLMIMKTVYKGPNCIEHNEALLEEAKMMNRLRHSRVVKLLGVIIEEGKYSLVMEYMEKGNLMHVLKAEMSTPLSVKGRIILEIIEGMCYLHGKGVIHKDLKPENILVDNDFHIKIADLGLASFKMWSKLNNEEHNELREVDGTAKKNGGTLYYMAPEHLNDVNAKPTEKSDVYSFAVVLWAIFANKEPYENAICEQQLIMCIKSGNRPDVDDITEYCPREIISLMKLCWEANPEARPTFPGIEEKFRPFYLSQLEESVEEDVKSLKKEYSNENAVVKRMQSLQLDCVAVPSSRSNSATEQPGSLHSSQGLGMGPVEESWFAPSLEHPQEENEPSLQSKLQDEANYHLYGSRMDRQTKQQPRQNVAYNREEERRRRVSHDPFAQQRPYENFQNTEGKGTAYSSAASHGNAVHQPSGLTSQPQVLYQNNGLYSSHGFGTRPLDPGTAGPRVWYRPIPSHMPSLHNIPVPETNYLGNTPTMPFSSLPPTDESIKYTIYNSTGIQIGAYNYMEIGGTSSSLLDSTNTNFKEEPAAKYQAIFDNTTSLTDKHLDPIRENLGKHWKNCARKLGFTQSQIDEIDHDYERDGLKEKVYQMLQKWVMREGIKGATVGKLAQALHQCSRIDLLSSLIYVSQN

[6] = target: Casein kinase I isoform epsilon (Homo sapiens, UniProt P49674); assay: Inhibition of recombinant human CK1epsilon expressed in baculovirus infected Sf9 insect cells using RRKHAAIGSpAYSITA as substrate by ADP-glo assay
[7] = target: T2, Tyrosine-protein kinase JAK3 (Homo sapiens, UniProt P52333); assay: Inhibition of recombinant human JAK3 C-terminal domain (781 to 1124 residues) expressed in baculovirus infected Sf9 insect cells using GGEEEEYFELVKKKK as substrate by ADP-glo assay
T2 sequence (P52333 whole entry): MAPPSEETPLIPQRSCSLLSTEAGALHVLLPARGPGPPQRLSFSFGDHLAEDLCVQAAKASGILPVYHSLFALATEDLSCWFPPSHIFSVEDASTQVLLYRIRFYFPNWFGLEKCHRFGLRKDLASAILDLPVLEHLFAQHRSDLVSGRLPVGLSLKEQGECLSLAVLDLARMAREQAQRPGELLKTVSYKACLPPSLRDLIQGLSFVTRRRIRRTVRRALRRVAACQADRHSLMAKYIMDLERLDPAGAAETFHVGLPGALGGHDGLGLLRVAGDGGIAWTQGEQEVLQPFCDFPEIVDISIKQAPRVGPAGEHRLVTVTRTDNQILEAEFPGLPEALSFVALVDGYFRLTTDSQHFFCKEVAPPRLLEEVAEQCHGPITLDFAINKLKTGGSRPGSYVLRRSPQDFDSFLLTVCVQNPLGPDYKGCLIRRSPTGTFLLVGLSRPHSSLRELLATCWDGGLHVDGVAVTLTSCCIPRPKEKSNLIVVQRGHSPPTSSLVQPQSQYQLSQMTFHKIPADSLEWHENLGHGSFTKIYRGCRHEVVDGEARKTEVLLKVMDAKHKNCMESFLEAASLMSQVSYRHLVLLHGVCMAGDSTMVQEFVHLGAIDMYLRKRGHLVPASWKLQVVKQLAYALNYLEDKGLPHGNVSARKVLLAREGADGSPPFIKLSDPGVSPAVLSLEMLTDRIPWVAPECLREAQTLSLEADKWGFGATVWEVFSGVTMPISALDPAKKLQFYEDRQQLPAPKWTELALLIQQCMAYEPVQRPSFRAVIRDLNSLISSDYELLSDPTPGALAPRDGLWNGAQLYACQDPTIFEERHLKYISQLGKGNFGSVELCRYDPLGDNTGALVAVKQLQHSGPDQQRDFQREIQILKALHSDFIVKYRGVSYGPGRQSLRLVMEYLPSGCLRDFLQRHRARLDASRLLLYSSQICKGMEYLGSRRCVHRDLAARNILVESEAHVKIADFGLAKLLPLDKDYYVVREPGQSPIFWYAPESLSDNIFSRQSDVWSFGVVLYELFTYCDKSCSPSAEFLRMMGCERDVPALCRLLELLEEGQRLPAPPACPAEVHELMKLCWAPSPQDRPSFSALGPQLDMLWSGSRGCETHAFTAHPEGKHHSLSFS

TERT-RPE1 = assay: Cytotoxicity against human TERT-RPE1 cells assessed as increase in LDH release at 0.01 to 50 uM measured after 24 hrs by CyQUANT reagent based assay; assay type: cell-based; settings: tert-rpe1, 24 h, dose 0.01-50 µM
Method in brief: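 hTERT RPE-1 cells (DMEM-F12-Glutamax, 10% FCS, 37 °C, 5% CO2) exposed 24 h to compound from 0.01 to 50 μM; viability measured.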

[8] = Cytotoxicity against human FADD-deficient Jurkat I 2.1 cells assessed as reduction in cell viability at >25 uM measured after 24 hrs by MTS assay; assay type: cell-based; settings: jurkat i 2.1, 24 h

Tyrosine-protein kinase ABL1, sequence (P00519 whole entry, the tested form may be a part): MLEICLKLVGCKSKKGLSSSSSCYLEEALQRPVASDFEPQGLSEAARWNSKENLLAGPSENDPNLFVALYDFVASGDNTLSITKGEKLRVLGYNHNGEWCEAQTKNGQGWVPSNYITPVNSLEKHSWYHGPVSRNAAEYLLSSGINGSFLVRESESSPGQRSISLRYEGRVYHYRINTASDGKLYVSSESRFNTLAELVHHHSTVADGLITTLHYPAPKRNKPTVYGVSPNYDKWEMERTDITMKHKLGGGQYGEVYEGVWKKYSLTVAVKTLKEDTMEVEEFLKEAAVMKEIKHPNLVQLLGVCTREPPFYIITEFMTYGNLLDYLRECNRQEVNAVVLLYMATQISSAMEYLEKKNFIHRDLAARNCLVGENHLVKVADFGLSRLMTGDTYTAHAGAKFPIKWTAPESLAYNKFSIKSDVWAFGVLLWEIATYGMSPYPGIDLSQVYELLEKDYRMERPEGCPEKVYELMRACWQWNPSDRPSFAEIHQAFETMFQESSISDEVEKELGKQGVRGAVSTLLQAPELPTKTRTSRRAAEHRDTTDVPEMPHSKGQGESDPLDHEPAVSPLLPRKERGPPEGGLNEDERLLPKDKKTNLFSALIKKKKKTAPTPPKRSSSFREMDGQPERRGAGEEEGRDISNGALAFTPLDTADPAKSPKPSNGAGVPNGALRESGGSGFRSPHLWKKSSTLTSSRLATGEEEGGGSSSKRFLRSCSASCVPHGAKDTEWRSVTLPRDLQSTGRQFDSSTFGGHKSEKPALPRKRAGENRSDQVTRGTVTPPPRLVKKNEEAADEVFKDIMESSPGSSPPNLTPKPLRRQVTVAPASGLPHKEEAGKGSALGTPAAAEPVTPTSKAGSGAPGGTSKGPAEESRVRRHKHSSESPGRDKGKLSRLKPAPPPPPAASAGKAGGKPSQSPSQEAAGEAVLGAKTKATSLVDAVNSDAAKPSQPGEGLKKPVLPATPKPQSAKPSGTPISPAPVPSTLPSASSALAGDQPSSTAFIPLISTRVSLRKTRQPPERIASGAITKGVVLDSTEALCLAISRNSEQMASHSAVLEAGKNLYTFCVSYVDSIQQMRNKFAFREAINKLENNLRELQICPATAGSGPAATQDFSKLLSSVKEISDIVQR
Casein kinase I isoform epsilon, sequence (P49674 whole entry, the tested form may be a part, canonical isoform): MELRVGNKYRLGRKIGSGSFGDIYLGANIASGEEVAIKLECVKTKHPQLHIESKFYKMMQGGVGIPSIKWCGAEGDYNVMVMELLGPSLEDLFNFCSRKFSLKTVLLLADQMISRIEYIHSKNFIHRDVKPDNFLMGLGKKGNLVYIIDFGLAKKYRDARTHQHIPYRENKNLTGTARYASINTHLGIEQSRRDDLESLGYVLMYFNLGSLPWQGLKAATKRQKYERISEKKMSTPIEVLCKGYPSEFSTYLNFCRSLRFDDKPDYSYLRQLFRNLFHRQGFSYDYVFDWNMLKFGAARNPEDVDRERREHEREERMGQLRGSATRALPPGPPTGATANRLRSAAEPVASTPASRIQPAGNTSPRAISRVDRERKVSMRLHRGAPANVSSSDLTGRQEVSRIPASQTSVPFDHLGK
Receptor-interacting serine/threonine-protein kinase 3, sequence (Q9Y572 whole entry): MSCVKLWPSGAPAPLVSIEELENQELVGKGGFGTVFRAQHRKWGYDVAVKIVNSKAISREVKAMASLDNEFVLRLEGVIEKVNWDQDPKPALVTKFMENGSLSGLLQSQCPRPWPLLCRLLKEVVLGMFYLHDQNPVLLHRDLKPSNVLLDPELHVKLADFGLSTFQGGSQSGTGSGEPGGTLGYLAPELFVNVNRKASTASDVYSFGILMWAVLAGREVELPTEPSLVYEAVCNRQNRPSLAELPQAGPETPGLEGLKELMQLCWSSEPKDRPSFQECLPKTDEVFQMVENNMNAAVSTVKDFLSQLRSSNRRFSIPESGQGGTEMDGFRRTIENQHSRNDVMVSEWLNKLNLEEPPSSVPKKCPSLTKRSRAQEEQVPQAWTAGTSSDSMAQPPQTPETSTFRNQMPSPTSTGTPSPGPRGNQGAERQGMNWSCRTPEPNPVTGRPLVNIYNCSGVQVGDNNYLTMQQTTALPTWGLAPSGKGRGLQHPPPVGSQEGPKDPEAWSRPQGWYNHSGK

Row | Compound | Activity (Jurkat [1]) | IC50 [2] [µM] | Activity (Jurkat [3]) | IC50 [4] [µM] | inhibition [5] | IC50 [6] [µM] | IC50 [7] [µM] | Activity (TERT-RPE1) | Activity [8]
1 | CCCCNc1nc2cc([N+](=O)[O-])ccc2s1 | inactive | > 10 | inactive | > 10 | Dose-dependent effect | > 10 | > 10 | Non-Toxic | 
2 | CCCCNc1nc2ccc([N+](=O)[O-])cc2[nH]1 |  | > 10 |  | > 10 | Dose-dependent effect | > 10 | > 10 | Non-Toxic | Toxic
